Reference: ChEMBL document CHEMBL2169837 (J Med Chem, 2012)
Activity calls are given as the source filed them. The calls are words filed in the database; no cut-off is given here.

Tests used:
Vasopressin V1a receptor [1] = molecular target: T1, Vasopressin V1a receptor (Homo sapiens, UniProt P37288); test: Binding affinity to SNAP-tagged vasopressin V1a receptor expressed in COS7 cells assessed as interaction with vasopressin V2/V1a receptor dimer after 1 hr by FRET assay; type: cell-based; details: COS-7
How it was run: (§1)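 Cos7 cells expressing SNAP-V1a, SNAP-V2 or both, 50000 cells/well. Incubated overnight at 4 °C with one donor plus one acceptor fluorescent ligand, each near its Kd. Signal given as %ΔF from the 665/620 ratio (excitation 335 nm) against mock cells. Receptor expression measured by SNAP-Lumi4-Tb labeling (100 nM, 1 h, room temperature), read at 620 nm.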
Target sequence in this assay (P37288 whole entry, looked up): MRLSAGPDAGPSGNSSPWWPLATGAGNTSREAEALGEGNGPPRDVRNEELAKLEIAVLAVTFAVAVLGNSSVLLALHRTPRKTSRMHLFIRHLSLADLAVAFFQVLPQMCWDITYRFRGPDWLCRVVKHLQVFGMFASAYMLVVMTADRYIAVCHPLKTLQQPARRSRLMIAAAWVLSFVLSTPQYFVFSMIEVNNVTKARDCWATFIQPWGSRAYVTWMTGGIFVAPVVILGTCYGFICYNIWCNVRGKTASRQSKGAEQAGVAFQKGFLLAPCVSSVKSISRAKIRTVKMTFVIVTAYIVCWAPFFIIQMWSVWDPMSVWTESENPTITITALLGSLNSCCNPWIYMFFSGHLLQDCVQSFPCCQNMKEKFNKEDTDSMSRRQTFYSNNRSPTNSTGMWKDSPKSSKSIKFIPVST

Vasopressin V1a receptor [2] = molecular target: T1, Vasopressin V1a receptor; test: Binding affinity to SNAP-tagged vasopressin V1a receptor expressed in COS7 cells after 1 hr by FRET assay; type: cell-based; details: COS-7; how it was run: as §1
Target sequence in this assay (P37288 whole entry, looked up): as above

[3] = Binding affinity to vasopressin V2 receptor in rabbit kidney membranes; type: cell membranes, Oryctolagus cuniculus, Membrane
Vasopressin V2 receptor [4] = molecular target: T2, Vasopressin V2 receptor (Homo sapiens, UniProt P30518); test: Antagonist activity at human vasopressin V2 receptor expressed in CHO cells assessed as inhibition of AVP-induced cAMP accumulation after 30 mins by TR-FRET based HTRF assay; type: functional, cell-based
T2 sequence (P30518 whole entry): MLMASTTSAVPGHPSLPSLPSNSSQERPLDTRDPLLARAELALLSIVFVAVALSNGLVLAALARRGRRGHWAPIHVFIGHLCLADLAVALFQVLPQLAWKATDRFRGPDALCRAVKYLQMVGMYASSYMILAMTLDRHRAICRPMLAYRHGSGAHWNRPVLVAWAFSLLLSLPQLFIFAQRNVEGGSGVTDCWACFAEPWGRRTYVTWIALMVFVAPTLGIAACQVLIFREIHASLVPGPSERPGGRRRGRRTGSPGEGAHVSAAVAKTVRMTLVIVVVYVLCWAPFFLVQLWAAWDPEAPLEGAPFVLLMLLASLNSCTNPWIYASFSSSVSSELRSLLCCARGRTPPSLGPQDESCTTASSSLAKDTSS
How it was run: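 CHO cells stably expressing human V2R, 5 × 10^3 per well on polyornithine, used 24 h after seeding. Incubated 30 min at 37 °C with compound (10−12 to 10−5 M) plus phosphodiesterase inhibitor RO 201724 0.1 mM. Antagonist mode run with 1 nM AVP. Cells lysed and cAMP read by HTRF (TR-FRET). Kact/Kinact from three independent experiments in triplicate, mean ± SEM.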

Vasopressin V2 receptor [5] = molecular target: T2, Vasopressin V2 receptor; test: Agonist activity at human vasopressin V2 receptor expressed in CHO cells assessed as cAMP accumulation after 30 mins by TR-FRET based HTRF assay; type: functional, cell-based
How it was run: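 CHO cells stably expressing human V2R, 5 × 10^3 per well on polyornithine, used 24 h after seeding. Cells lysed and cAMP read by HTRF (TR-FRET). Kact/Kinact from three independent experiments in triplicate, mean ± SEM.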

Oxytocin receptor [6] = molecular target: T3, Oxytocin receptor (Homo sapiens, UniProt P30559); test: Binding affinity to oxytocin receptor
T3 sequence (P30559 whole entry): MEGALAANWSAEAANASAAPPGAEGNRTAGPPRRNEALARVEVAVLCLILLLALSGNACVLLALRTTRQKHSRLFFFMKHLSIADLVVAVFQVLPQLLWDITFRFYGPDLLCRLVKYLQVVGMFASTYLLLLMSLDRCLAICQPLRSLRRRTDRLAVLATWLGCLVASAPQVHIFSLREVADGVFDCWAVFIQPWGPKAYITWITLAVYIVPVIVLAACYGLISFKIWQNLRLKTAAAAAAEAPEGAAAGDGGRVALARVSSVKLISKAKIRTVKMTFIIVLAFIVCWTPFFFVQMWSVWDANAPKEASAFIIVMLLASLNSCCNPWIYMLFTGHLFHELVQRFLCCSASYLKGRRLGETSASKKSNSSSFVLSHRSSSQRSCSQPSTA
How it was run: (§2)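 Membranes (5 μg protein) from CHO cells stably expressing human V2R, V1aR, V1bR or OTR. Incubated 30 min at 30 °C in 50 mM Tris-HCl pH 7.4, 5 mM MgCl2, 1 mg/mL BSA with [3H]-AVP (1−2 nM) and competitor from 100 pM to 100 μM. Nonspecific binding with 10 μM AVP. GF/C filtration; Ki by nonlinear least-squares regression. Triplicate, at least three membrane batches.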

Vasopressin V1a receptor [7] = molecular target: T1, Vasopressin V1a receptor; test: Binding affinity to vasopressin V1a receptor; how it was run: as §2
Target sequence in this assay (P37288 whole entry): as the sequence (P37288 whole entry, looked up) above

Vasopressin V2 receptor [8] = molecular target: T2, Vasopressin V2 receptor; test: Displacement of [3H]-AVP from human vasopressin V2 receptor expressed in CHO cells after 30 mins; type: cell-based
[9] = molecular target: Vasopressin V2 receptor (Oryctolagus cuniculus); test: Binding affinity to vasopressin V2 receptor
Vasopressin V2 receptor [10] = molecular target: T2, Vasopressin V2 receptor; test: Binding affinity to SNAP-tagged vasopressin V2 receptor expressed in COS7 cells assessed as interaction with vasopressin V2/V1a receptor dimer after 1 hr by FRET assay; type: cell-based; details: COS-7; how it was run: as §1
Vasopressin V2 receptor [11] = molecular target: T2, Vasopressin V2 receptor; test: Binding affinity to SNAP-tagged vasopressin V2 receptor expressed in COS7 cells after 1 hr by FRET assay; type: cell-based; details: COS-7; how it was run: as §1
Homo sapiens = species on record: Homo sapiens; test: Selectivity ratio of Ki for human oxytocin receptor to Ki for human vasopressin V2 receptor
Oxytocin receptor [12] = molecular target: T3, Oxytocin receptor; test: Displacement of [3H]-AVP from human oxytocin receptor expressed in CHO cells after 30 mins; type: cell-based
[13] = molecular target: T4, Vasopressin V1b receptor (Homo sapiens) (UniProt P47901); test: Displacement of [3H]-AVP from human vasopressin V1b receptor expressed in CHO cells at 10 uM after 30 mins; type: cell-based
T4 sequence (whole entry): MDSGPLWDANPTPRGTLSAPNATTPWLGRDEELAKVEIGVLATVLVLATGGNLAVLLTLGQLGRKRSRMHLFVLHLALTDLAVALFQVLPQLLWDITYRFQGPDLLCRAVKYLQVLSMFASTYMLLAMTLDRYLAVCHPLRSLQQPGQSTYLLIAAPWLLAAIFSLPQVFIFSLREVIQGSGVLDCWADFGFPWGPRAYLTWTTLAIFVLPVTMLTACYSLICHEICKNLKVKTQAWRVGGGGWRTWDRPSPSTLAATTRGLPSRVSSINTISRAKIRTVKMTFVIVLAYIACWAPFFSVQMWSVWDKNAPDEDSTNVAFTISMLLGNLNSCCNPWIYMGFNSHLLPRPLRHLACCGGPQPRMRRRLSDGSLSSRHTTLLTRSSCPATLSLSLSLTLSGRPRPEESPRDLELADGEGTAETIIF
How it was run: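 Human OTR, V1aR or V1bR membranes from CHO cells, [3H]-AVP displacement with compound at a single 10 μM concentration, 30 min at 30 °C in Tris-HCl pH 7.4/MgCl2/BSA buffer.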

Vasopressin V1b receptor = molecular target: T5, Vasopressin V1b receptor (Homo sapiens, UniProt P47901); test: Displacement of [3H]-AVP from human vasopressin V1b receptor expressed in CHO cells after 30 mins; type: cell-based
T5 sequence (P47901 whole entry): T4 sequence (whole entry)

Vasopressin V1a receptor [14] = molecular target: T1, Vasopressin V1a receptor; test: Displacement of [3H]-AVP from human vasopressin V1a receptor expressed in CHO cells after 30 mins; type: cell-based
Target sequence in this assay (P37288 whole entry): as the sequence (P37288 whole entry, looked up) above

Vasopressin V2 receptor [15] = molecular target: T2, Vasopressin V2 receptor; test: Binding affinity to SNAP-tagged vasopressin V2 receptor expressed in HEK293 cells after 1 hr by TR-FRET assay; type: cell-based
How it was run: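 HEK 293T cells electroporated with SNAP-tag–V2R and grown 48 h. Receptor labeled 1 h at 37 °C with SNAP-Lumi4-Tb (100 nM) or SNAP-RED (300 nM), then washed. Rising fluorescent-ligand concentrations added and incubated overnight at 4 °C. TR-FRET read with excitation 340 nm, emission 620/665 nm. Nonspecific binding taken with 10 μM unlabeled ligand. Kd from saturation, three experiments in triplicate.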

With `COc1ccc(C[C@@H](NC(=O)CCc2ccc(O)cc2)C(=O)N[C@@H](Cc2ccccc2)C(=O)N[C@@H](CCC(N)=O)C(=O)N[C@@H](CC(N)=O)C(=O)N[C@@H](CCCNC(=N)N)C(=O)N2CCC[C@H]2C(=O)N[C@@H](CCCCNC(=O)CCCCC2(C)C(/C=C/C=C/C=C3\N(CCCS(=O)(=O)O)c4ccc(S(=O)(=O)[O-])cc4C3(C)C)=[N+](CCCS(=O)(=O)O)c3ccc(S(=O)(=O)O)cc32)C(N)=O)cc1` (some centres not stated) the Activity (Vasopressin V1a receptor [1]) was “Active” and the Activity (Vasopressin V1a receptor [2]) was “Active”.

With `Cc1ccccc1C(=O)Nc1ccc(C(=O)N2CCCCc3ccccc32)cc1` the Ki [3] was 7.2 nM, the inhibition (Vasopressin V2 receptor [4]) was “Dose-dependent effect” and the Activity (Vasopressin V2 receptor [5]) was “inactive”. For the same molecule, the Ki (Oxytocin receptor [6]) was 30 nM, the Ki (Vasopressin V1a receptor [7]) was 8.1 nM and the Ki (Vasopressin V2 receptor [8]) was 2.68 nM. The Ki [9] was 7.2 nM.

With `O=C(Nc1ccc(C(=O)N2CCCCc3ccccc32)cc1)c1ccccc1-c1ccccc1` the Ki [3] was 7.6 nM, the inhibition (Vasopressin V2 receptor [4]) was “Dose-dependent effect” and the Activity (Vasopressin V2 receptor [5]) was “inactive”. For the same molecule, the Ki (Oxytocin receptor [6]) was 63 nM, the Ki (Vasopressin V1a receptor [7]) was 14.1 nM and the Ki [9] was 7.5 nM.

For `CCN1/C(=C/C=C/C=C/C2=[N+](CC)c3ccc(S(=O)(=O)[O-])cc3C2(C)C)C(C)(CCCC(=O)NCCn2cc(CNC(=O)CCC(=O)NC3CCCN(C(=O)c4ccc(NC(=O)c5ccccc5-c5ccccc5)cc4)c4ccccc43)nn2)c2cc(S(=O)(=O)O)ccc21` (configuration not stated), the Activity (Vasopressin V2 receptor [10]) was “Active”, the Activity (Vasopressin V2 receptor [11]) was “Active” and the Ratio Ki (Homo sapiens) was 32. For the same molecule, the Ki (Oxytocin receptor [12]) was 184 nM, the inhibition [13] was under 50% and the Ki (Vasopressin V1b receptor) was over 10000 nM. It also gave a Ki (Vasopressin V1a receptor [14]) of 621 nM, a Kd (Vasopressin V2 receptor [15]) of 1.38 nM and a Kb (Vasopressin V2 receptor [4]) of 0.1 nM. The inhibition (Vasopressin V2 receptor [4]) was “Dose-dependent effect”, the Activity (Vasopressin V2 receptor [5]) was “inactive” and the Ki (Vasopressin V2 receptor [8]) was 5.69 nM.
